Results on twelve compounds are retold here after ChEMBL document CHEMBL4020701, “A strategy for dual inhibition of the proteasome and fatty acid synthase with belactosin C-orlistat hybrids” (Bioorg Med Chem, 2017).

Broadly, the IC50 is the concentration needed to halve the response being measured.

Series [1] is described as follows: Half life in DMEM medium at 5 uM in absence of 5% FBS by HPLC method. It counts as physicochemical. The procedure, abridged:
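Compound diluted from DMSO stock to 5 µM final in DMEM (pH 7.5) and held at 37 °C under 5% CO2. Aliquots taken at intervals and quenched with pH 2.0 phosphate buffer. Remaining β-lactone quantified by C18 HPLC integration against initial compound. Run in triplicate.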

Series [2] deals with T1, Fatty acid synthase (Homo sapiens, UniProt P49327). Nature of the series: Competitive inhibition of human FAS thioster domain in MCF cells preincubated for 30 mins followed by TAMRA-N3 labelled (S)-4-ethynylbenzyl 2-((S)-2-(benzyloxycarbonylamino)-6-((2R,3S)-3-hexyl-4-oxooxetane-2-carboxamido)hexanamido)propanoate probe addition after 30 mins […]. It counts as cell-based. The procedure, abridged:
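MCF-7 cells at 80–90% confluency in serum-free medium, pre-incubated 30 min at 37 °C with competitor (10 → 100 µM, 1–10-fold excess over probe; DMSO ≤0.1%). Alkyne probe then added at 10 µM final for 30 min. Cells lysed in NP-40/deoxycholate, protein normalized by BCA, clicked to TAMRA-N3 (CuSO4/TCEP/TBTA, 1–1.5 h RT), resolved by SDS-PAGE, read by in-gel fluorescence.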
Target sequence in this assay (P49327 whole entry, looked up, the tested form may be a part): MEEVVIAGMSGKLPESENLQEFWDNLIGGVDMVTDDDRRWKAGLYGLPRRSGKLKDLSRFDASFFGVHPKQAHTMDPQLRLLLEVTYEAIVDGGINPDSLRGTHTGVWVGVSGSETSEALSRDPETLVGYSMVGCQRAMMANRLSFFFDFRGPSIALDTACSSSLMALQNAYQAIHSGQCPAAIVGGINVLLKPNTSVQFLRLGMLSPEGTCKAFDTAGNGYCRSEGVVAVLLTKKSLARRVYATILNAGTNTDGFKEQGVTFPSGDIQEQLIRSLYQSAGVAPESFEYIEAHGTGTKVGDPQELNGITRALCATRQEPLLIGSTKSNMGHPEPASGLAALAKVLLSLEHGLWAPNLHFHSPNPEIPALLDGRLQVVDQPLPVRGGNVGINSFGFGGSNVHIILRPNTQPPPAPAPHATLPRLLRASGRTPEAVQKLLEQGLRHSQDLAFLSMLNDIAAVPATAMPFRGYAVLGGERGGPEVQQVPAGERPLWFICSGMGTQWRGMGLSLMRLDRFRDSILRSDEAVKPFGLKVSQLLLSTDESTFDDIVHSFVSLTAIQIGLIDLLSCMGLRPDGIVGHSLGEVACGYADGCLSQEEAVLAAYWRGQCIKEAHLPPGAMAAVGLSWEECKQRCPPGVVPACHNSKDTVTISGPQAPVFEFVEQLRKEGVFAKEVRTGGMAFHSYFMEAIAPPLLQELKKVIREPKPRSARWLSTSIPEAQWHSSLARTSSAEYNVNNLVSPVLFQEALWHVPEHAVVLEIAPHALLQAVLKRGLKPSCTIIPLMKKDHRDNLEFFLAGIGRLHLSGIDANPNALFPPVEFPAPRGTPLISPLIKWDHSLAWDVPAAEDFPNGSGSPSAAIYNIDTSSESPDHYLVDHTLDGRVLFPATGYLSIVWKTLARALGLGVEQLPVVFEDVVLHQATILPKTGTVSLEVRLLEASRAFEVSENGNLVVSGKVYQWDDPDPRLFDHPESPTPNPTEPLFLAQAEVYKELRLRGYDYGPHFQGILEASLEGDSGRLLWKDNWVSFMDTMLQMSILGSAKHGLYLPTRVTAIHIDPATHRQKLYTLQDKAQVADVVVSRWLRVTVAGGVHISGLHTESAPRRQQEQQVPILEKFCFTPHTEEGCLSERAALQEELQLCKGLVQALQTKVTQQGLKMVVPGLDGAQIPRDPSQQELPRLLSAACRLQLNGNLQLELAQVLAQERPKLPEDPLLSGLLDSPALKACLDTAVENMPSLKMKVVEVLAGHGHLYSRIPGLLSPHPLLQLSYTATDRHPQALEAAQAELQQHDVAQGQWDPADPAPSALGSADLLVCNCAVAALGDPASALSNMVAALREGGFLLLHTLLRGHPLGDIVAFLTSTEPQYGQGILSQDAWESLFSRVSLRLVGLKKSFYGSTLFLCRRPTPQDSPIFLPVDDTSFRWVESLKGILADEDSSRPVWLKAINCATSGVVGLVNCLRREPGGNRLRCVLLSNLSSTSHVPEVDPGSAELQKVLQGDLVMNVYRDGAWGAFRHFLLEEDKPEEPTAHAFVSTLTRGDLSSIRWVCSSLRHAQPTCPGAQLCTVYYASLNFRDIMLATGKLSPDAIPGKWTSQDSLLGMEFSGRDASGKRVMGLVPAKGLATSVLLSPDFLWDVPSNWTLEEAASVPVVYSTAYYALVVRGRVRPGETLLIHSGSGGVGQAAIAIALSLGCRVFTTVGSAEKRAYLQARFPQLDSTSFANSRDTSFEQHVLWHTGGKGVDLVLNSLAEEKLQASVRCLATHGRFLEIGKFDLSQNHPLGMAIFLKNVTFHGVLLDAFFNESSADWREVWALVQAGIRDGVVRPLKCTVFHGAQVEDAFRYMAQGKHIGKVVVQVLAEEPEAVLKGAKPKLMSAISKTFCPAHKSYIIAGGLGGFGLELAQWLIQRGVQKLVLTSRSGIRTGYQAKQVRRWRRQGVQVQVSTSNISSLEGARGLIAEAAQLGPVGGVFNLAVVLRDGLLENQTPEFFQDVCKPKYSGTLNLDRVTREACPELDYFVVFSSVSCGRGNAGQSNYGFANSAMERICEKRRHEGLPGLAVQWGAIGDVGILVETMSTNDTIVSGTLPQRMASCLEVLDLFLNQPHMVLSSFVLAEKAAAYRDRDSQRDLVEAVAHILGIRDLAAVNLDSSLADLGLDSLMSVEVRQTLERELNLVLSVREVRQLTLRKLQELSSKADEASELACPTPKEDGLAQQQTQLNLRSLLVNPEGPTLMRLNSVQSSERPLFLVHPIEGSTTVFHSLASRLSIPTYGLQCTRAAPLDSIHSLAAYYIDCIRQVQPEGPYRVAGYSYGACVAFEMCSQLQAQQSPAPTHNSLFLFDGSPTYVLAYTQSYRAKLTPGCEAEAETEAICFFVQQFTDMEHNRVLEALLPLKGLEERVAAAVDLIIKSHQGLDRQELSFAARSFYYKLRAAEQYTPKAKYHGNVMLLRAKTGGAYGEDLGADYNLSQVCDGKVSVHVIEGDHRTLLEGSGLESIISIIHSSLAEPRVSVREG

Series [3] in a line: Half life in DMEM medium at 5 uM in presence of 5% FBS by HPLC method. It counts as physicochemical. The note with it: cattle. The gist of the method:
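Compound at 5 µM final in DMEM with 5% FBS at 37 °C, 5% CO2. Aliquots quenched with pH 2.0 phosphate buffer plus acetonitrile and vortexed to precipitate serum protein. Clear supernatant analysed by C18 HPLC as % β-lactone remaining versus initial. Triplicate.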

The target of series [4] is T2, Proteasome Macropain subunit MB1 (Homo sapiens, UniProt P28074).
T2 sequence (P28074 whole entry): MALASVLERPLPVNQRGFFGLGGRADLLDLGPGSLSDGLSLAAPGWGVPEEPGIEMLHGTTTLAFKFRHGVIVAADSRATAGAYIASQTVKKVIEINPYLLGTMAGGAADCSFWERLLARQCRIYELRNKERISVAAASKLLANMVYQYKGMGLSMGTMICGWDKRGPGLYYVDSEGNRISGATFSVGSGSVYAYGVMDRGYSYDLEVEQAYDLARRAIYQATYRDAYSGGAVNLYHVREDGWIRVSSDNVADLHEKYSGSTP
Nature of the series: Inhibition of chymotrypsin-like activity of 20S proteasome in human red blood cells pretreated for 20 mins followed by Suc-Leu-Leu-Val-Tyr-AMC substrate addition by fluorescence assay. It counts as cell-based. The procedure, abridged:
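20S proteasome (50 ng) from human erythrocytes, preincubated 20 min at 37 °C in 20 mM Tris pH 7.5 with inhibitor series. AMC substrate then added: 10 µM Suc-LLVY for chymotrypsin-like, 20 µM Boc-LRR for trypsin-like, 20 µM Z-LLE for caspase-like. Hydrolysis followed at 360/460 nm for 600 s; the linear rate was fitted to a four-parameter curve for IC50. Triplicate.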

In the next series the test system is HeLa. Nature of the series: Cytotoxicity against human HeLa cells assessed as reduction in cell viability after 24 hrs by MTT assay. It counts as functional, cell-based. The procedure, abridged:
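HeLa cells grown in DMEM with 10% FBS were seeded at 5000/well and left overnight. MTT was then added for 4 h, the formazan dissolved in DMSO and A570 read. IC50 came from dose-response curves; mean ± SEM of three independent experiments.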
A general note: Formazan colour is commonly taken as a measure of viable cells.

In series [5] the target is T1, Fatty acid synthase. Put plainly: Inhibition of human FAS thioster domain preincubated for 30 mins followed by 4-methylumbelliferyl heptanoate substrate addition measured every 5 mins for 60 mins by fluorescence assay.
Target sequence in this assay (P49327 whole entry, the tested form may be a part): as the sequence (P49327 whole entry, looked up, the tested form may be a part) above
Series [6] concerns the target T1, Fatty acid synthase. Put plainly: Inhibition of FAS thioster domain (unknown origin). The gist of the method: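 Human FAS-TE (500 nM) in 100 mM Tris-HCl, 50 mM NaCl, pH 7.4, preincubated 30 min at 37 °C with compound (0.32–100 µM and/or 0.08–10 µM final, DMSO). Reaction started with 4-methylumbelliferyl heptanoate. Fluorescence (350/450 nm) read every 5 min for 60 min, substrate-only background. IC50 by four-parameter fit; triplicate.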
Target sequence in this assay (P49327 whole entry, the tested form may be a part): as the sequence (P49327 whole entry, looked up, the tested form may be a part) above

Consider `CCCCCC[C@@H]1C(=O)O[C@H]1C(=O)NCCCC[C@H](NC(=O)OCc1ccccc1)C(=O)N[C@@H](C)C(=O)OCc1ccccc1`, for which the t1/2 in series [1] is 20 min; in series [3], < 3 min. Also, the inhibition entry at Fatty acid synthase [2] was “Dose-dependent effect”. The half-inhibitory concentration (IC50) in series [4] turned out to be 370 nM; in the series with HeLa it was 45800 nM; on Fatty acid synthase [5], 1500 nM.
With `CCCCCC[C@@H]1C(=O)O[C@H]1C(=O)NCCCC[C@@H]1NC(=O)N([C@@H](C)C(=O)OCc2ccccc2)C1=O`, the values for the concentration for half-maximal inhibition (IC50) (in series [4]; against Fatty acid synthase [5]) were 510 nM and 5550 nM, respectively.
Taken in the same sequence, the figures for `CCCCCC[C@H]1C(=O)O[C@@H]1C(=O)NCCCC[C@H](NC(=O)OCc1ccccc1)C(=O)N[C@@H](C)C(=O)OCc1ccccc1` were 2710 nM and 12600 nM.
As to `CCCCCCCCCCC[C@@H](C[C@@H]1OC(=O)[C@H]1CCCCCC)OC(=O)[C@H](CC(C)C)NC=O` [ORLISTAT], in series [4], the IC50 was > 100000 nM.
As for `CCCCCC[C@@H]1C(=O)O[C@H]1C(=O)NCCC[C@H](NC(=O)[C@H](C)NC(=O)OCc1ccccc1)C(=O)OCc1ccccc1`, the half-maximal inhibitory concentration (IC50) at Fatty acid synthase [6] is 160 to 4000 nM; in series [4] it was 700 nM; on Fatty acid synthase [5], 4350 nM.
With `CCCCCC[C@@]1(C)C(=O)O[C@@H]1C(=O)NCCCC[C@H](NC(=O)[C@H](C)NC(=O)OCc1ccccc1)C(=O)OCc1ccccc1`, half-maximal inhibition on Fatty acid synthase [5] (IC50) was put at 3110 nM.
Still for that read-out and setting: in the case of `CCCCCC[C@@]1(C)C(=O)O[C@H]1C(=O)NCCCC[C@H](NC(=O)[C@H](C)NC(=O)OCc1ccccc1)C(=O)OCc1ccccc1` it was 1190 nM.
Same read-out and setting: in the case of `CCCCCC[C@@H]1C(=O)O[C@H]1C(=O)NCCCC[C@H](NC(=O)[C@H](C)NC(=O)c1ccc(Br)cc1)C(=O)OCc1ccccc1` it was 4810 nM.
Turning to `CCCCCC[C@]1(C)C(=O)O[C@H]1C(=O)NCCCC[C@H](NC(=O)[C@H](C)NC(=O)OCc1ccccc1)C(=O)OCc1ccccc1`, the t1/2 in series [1] was 70 min; in series [3], 120 min. At Fatty acid synthase [5], this compound showed an IC50 of 2610 nM.
Take `CC(C)C[C@@H]1C(=O)O[C@H]1C(=O)NCCC[C@H](NC(=O)[C@H](C)NC(=O)OCc1ccccc1)C(=O)OCc1ccccc1`: the concentration for half-maximal inhibition (IC50) against Fatty acid synthase [6] fell in the range of 160 to 4000 nM.
Regarding `C#Cc1ccc(COC(=O)[C@H](C)NC(=O)[C@H](CCCCNC(=O)[C@@H]2OC(=O)[C@H]2CCCCCC)NC(=O)OCc2ccccc2)cc1`, the figures for the half-maximal inhibitory concentration (IC50) (in series [4]; on Fatty acid synthase [5]) were 260 nM and 3980 nM, respectively.
Take `CCC[C@@H]1C(=O)O[C@H]1C(=O)NCCC[C@H](NC(=O)[C@H](C)NC(=O)OCc1ccccc1)C(=O)OCc1ccccc1`: the half-maximal inhibitory concentration (IC50) on Fatty acid synthase [6] was 160 to 4000 nM.
